Results gathered from unrelated publications.
IDE: Insulin-degrading enzyme (IDE, Homo sapiens, UniProt P14735)
Tumor necrosis factor receptor superfamily member 9: Tumor necrosis factor receptor superfamily member 9 (Homo sapiens, UniProt Q07011)

| Structure (SMILES) | target | test | endpoint | value |
| --- | --- | --- | --- | --- |
| c1cncc(-c2cccc(Nc3nccc(NC4CCCCC4)n3)c2)c1 | Tyrosine-protein kinase JAK3, JH1 (JAK3, Homo sapiens, UniProt P52333) | binding, competition with immobilised ligand | Kd | 1300 nM |
| COc1ccc(OC(=O)N(CC(=O)O)Cc2ccc(OCCc3nc(-c4ccccc4)oc3C)cc2)cc1 | Peroxisome proliferator-activated receptor alpha (PPARA, Homo sapiens, UniProt Q07869) | reporter gene, agonist, luciferase | EC50 | 6500 nM |
| CNC(=O)c1cc2c(Oc3ccc(NC(=O)C4(C(=O)Nc5ccc(F)cc5)CC4)cc3)ccnc2cc1OC | Hepatocyte growth factor receptor (MET, Homo sapiens, UniProt P08581, Y1230D) | enzyme activity, inhibitor, radiometric | IC50 | 9 nM |
| CC/C=C\C/C=C\C/C=C\C/C=C\C/C=C\C/C=C\CCC(=O)O | Nuclear receptor subfamily 4 group A member 2 (Homo sapiens, UniProt P43354) | binding | Kd | 30000 nM |
| Cc1cnc(-c2ccc(-c3ccc(NC(=O)Nc4c(F)cc(F)cc4F)cc3F)c3c2C(=O)NC3)[nH]1 | Myosin-IIIa (MYO3A, Homo sapiens, UniProt Q8NEV4) | binding, competition with immobilised ligand | Kd | 13 nM |
| COC(=O)[C@H](Cc1c[nH]cn1)NC(=O)CN(CC(=O)O)Cc1ccc(C)cc1 | IDE | enzyme activity, inhibitor, fluorescence | IC50 | 1700 nM |
| CCCC[C@@H]1NC(=O)[C@H](Cc2ccc(O)cc2)NC(=O)[C@@H]2CCCN2C(=O)[C@H](CC(=O)O)NC(=O)[C@H](C)NC(=O)[C@H](Cc2ccccc2)NC(=O)[C@@H]2CSCCC(=O)N3CN(CN(C3)C(=O)CCSC[C@@H](C(=O)N[C@@H](CNC(=O)CCc3cn(CCOCCOCCOCCOCCOCCOCCOCCOCCOCCOCCOCCOCCC(=O)NCCC(=O)N(C)CC(=O)N(C)CC(=O)N(C)CC(=O)N(C)CC(=O)N(C)CC(=O)N(C)CC(=O)N(C)CC(=O)N(C)CC(=O)N(C)CC(=O)N(C)CC(=O)NCCCC[C@@H]4NC(=O)[C@H](Cc5cccc6ccccc56)NC(=O)[C@@H]5CCCN5C(=O)[C@@H](NC(C)=O)CSCCC(=O)N5CN6CN(C5)C(=O)CCSC[C@H](NC4=O)C(=O)N[C@@H](CCSC)C(=O)N[C@@H](CCCCNC(=N)N)C(=O)N[C@@H](CC(=O)O)C(=O)N[C@@H](Cc4c[nH]c5ccccc45)C(=O)N[C@@H](CO)C(=O)N[C@@H]([C@@H](C)O)C(=O)N4CCC[C@H]4C(=O)N4C[C@H](O)C[C@H]4C(=O)N[C@@H](Cc4c[nH]c5ccccc45)C(=O)N[C@H](C(N)=O)CSCCC6=O)nn3)C(N)=O)NC1=O)C(=O)CCSC[C@H](NC(C)=O)C(=O)N[C@@H](CC(C)(C)C)C(=O)N1CCC[C@H]1C(=O)N[C@@H](CCC(=O)O)C(=O)N[C@H](C)C(=O)N1CCC[C@H]1C(=O)N[C@@H](Cc1ccc(O)cc1)C(=O)N2 | Tumor necrosis factor receptor superfamily member 9 | binding, SPR | Kd | 5.1 nM |
| COC(=O)[C@H](Cc1c[nH]cn1)NC(=O)CN(CCCCc1ccccc1)CC(=O)O | IDE | enzyme activity, inhibitor, fluorescence | IC50 | 600 nM |
| Nc1nc2c(ncn2[C@@H]2O[C@H](COP(=O)(O)OP(=O)(O)OP(=O)(O)OC[C@H]3O[C@@H](n4cnc5c(=O)[nH]c(N)nc54)[C@H](O)[C@@H]3O)[C@@H](O)[C@H]2O)c(=O)[nH]1 | Gem-associated protein 5 (Homo sapiens, UniProt Q8TEQ6) | binding, ITC | Kd | 140000 nM |
| COC(=O)[C@H](Cc1c[nH]cn1)NC(=O)CN(CC(=O)O)Cc1ccc2ccccc2c1 | IDE | enzyme activity, inhibitor, fluorescence | IC50 | 1200 nM |
| CCCC[C@@H]1NC(=O)[C@H](Cc2ccc(O)cc2)NC(=O)[C@@H]2CCCN2C(=O)[C@H](CC(=O)O)NC(=O)[C@H](C)NC(=O)[C@H](Cc2ccccc2)NC(=O)[C@@H]2CSCCC(=O)N3CN(CN(C3)C(=O)CCSC[C@@H](C(=O)N[C@@H](CNC(=O)Cn3cc(CCC(=O)NCCC(=O)N(C)CC(=O)N(C)CC(=O)N(C)CC(=O)N(C)CC(=O)N(C)CC(=O)N(C)CC(=O)N(C)CC(=O)N(C)CC(=O)N(C)CC(=O)N(C)CC(=O)N[C@H]4CSCCC(=O)N5CN6CN(C5)C(=O)CCSC[C@H](NC(=O)[C@@H](CC(=O)O)NC(=O)[C@H](Cc5cccc7ccccc57)NC(=O)[C@@H]5CCCN5C4=O)C(=O)N[C@@H](CCSC)C(=O)N[C@@H](CCCCNC(=N)N)C(=O)N[C@@H](CC(=O)O)C(=O)N[C@@H](Cc4c[nH]c5ccccc45)C(=O)N[C@@H](CO)C(=O)N[C@@H]([C@@H](C)O)C(=O)N4CCC[C@H]4C(=O)N4C[C@H](O)C[C@H]4C(=O)N[C@@H](Cc4c[nH]c5ccccc45)C(=O)N[C@H](C(N)=O)CSCCC6=O)nn3)C(N)=O)NC1=O)C(=O)CCSC[C@H](NC(C)=O)C(=O)N[C@@H](CC(C)(C)C)C(=O)N1CCC[C@H]1C(=O)N[C@@H](CCC(=O)O)C(=O)N[C@H](C)C(=O)N1CCC[C@H]1C(=O)N[C@@H](Cc1ccc(O)cc1)C(=O)N2 | Tumor necrosis factor receptor superfamily member 9 | binding, SPR | Kd | 4.9 nM |
